By MIC is commonly meant the lowest concentration that inhibits growth of the organism.

The source of these data is ChEMBL document CHEMBL1151832, “Structure elucidation at the nanomole scale. 1. Trisoxazole macrolides and thiazole-containing cyclic peptides from the nudibranch Hexabranchus sanguineus” (2009).

Converted amounts (≈) assume the structure as drawn. The source made the active and inactive calls. The rule behind the calls is not given here.

For test [1], the system named is Cryptococcus gattii. Nature of the test: Antifungal activity against Cryptococcus neoformans var. gattii clinical isolate by broth microdilution method. The settings on record: Cryptococcus bacillisporus. It is filed as functional, organism-based. In a few lines:
(§1)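 Isolates were maintained on Sabouraud dextrose agar at 30 °C, for 24 h (Candida) or 48 h (C. neoformans). Testing followed the NCCLS broth microdilution method, using 2-fold serial dilutions from DMSO stocks in RPMI-1640 buffered to pH 7.0 with 0.165 M MOPS. Final concentrations were 0.062–64 µg/mL, with amphotericin B as positive control. Replicates were run, and growth was read by OD600. MIC was the lowest concentration giving ≥90% inhibition.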
(Dilution methods test growth across graded concentrations, often in twofold steps.)

For test [2], the system named is Pichia kudriavzevii. As to the kind of experiment: Antifungal activity against fluconazole-resistant Candida krusei clinical isolate by broth microdilution method. In kind it is functional, organism-based. In a few lines: as §1
Test [3] concerns Candida albicans. Nature of the test: Antifungal activity against fluconazole-resistant Candida albicans isolate UCDFR1 by broth microdilution method. In kind it is functional, organism-based. In a few lines:
as §1

In test [4] the test system is Nakaseomyces glabratus. As to the kind of experiment: Antifungal activity against Candida glabrata clinical isolate by broth microdilution method. It is filed as functional. Summed up: as §1
Test [5] has as its system Candida albicans. As to the kind of experiment: Antifungal activity against fluconazole-resistant Candida albicans isolate 96-489 by broth microdilution method.
For test [6], the system named is Candida albicans. As to the kind of experiment: Antifungal activity against Candida albicans ATCC 14503 by broth microdilution method. In kind it is functional. Summed up:
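C. albicans reference strain grown on Sabouraud dextrose agar at 30 °C for 24 h. NCCLS broth microdilution: 2-fold serial dilutions from DMSO stocks in RPMI-1640 buffered to pH 7.0 with 0.165 M MOPS. Final concentrations 0.062–64 µg/mL; amphotericin B control 0.0078–8 µg/mL. Tested in replicate; growth read as OD 600 nm; MIC = lowest concentration giving ≥90% growth inhibition.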

For test [7], the system named is Cryptococcus neoformans. Nature of the test: Antifungal activity against Cryptococcus neoformans var. grubii clinical isolate by broth microdilution method. In kind it is functional. Summed up: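 Clinical isolate maintained on Sabouraud dextrose agar, 30 °C, 48 h. Susceptibility by NCCLS broth microdilution in RPMI-1640 with 0.165 M MOPS (pH 7.0), using 2-fold dilutions from DMSO stocks spanning 0.062–64 µg/mL final (amphotericin B control 0.0078–8 µg/mL). Replicate wells per run; OD 600 nm read-out; MIC endpoint is the lowest concentration with complete (≥90%) inhibition.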

As to `CO[C@H]([C@H](C)/C=C/N(C)C=O)[C@@H](C)C(=O)CC[C@H](C)[C@H](C[C@@H]1OC(=O)C[C@@H](OC(N)=O)C[C@H](C)C[C@H](O)[C@H](C)[C@@H](O)c2coc(n2)-c2coc(n2)-c2coc(n2)/C=C/C[C@H](O)[C@H]1C)OC` [9-O-DESMETHYL KABIRAMIDE B], the MIC entry in test [1], in test [2], in test [3] and in test [5] was “inactive” each time. Also, the MIC in test [4] was determined as 1 µg/mL (≈ 1.09 µM); in test [6] it was 2 µg/mL (≈ 2.19 µM); in test [7] it was 2 µg/mL (≈ 2.19 µM).

`CO[C@H]([C@H](C)/C=C/N(C)C=O)[C@@H](C)C(=O)CC[C@H](C)[C@H](C[C@@H]1OC(=O)C[C@@H](O)CCC[C@H](O)[C@H](C)[C@H](OC)c2coc(n2)-c2coc(n2)-c2coc(n2)/C=C/CC[C@H]1C)OC`: the values for the minimum inhibitory concentration (MIC) in test [4], in test [6] and in test [7] were 0.125 µg/mL (≈ 0.146 µM), 0.25 µg/mL (≈ 0.292 µM) and 0.5 µg/mL (≈ 0.585 µM), respectively.

For the compound `CO[C@H]([C@H](C)/C=C/N(C)C=O)[C@@H](C)C(=O)CC[C@H](C)[C@H](C[C@@H]1OC(=O)C[C@@H](OC(N)=O)C[C@H](C)C[C@H](O)[C@H](C)[C@@H](OC)c2coc(n2)-c2coc(n2)-c2coc(n2)/C=C/C[C@H](O)[C@H]1C)OC` [KABIRAMIDE B], the MIC is 0.5 µg/mL (≈ 0.539 µM) in test [4], 0.5 µg/mL (≈ 0.539 µM) in test [6] and 1 µg/mL (≈ 1.08 µM) in test [7].

`C[C@@H]1[C@H](O)[C@@H](C)/C=C/C=C/C=C/C=C/C=C/C=C/C=C/[C@H](O[C@@H]2O[C@H](C)[C@@H](O)[C@H](N)[C@@H]2O)C[C@@H]2O[C@](O)(C[C@@H](O)C[C@@H](O)[C@H](O)CC[C@@H](O)C[C@@H](O)CC(=O)O[C@H]1C)C[C@H](O)[C@H]2C(=O)O` [AMPHOTERICIN B]: the minimum inhibitory concentration (MIC) was found to be 0.25 µg/mL (≈ 0.271 µM) in test [4], 0.016 µg/mL (≈ 0.0173 µM) in test [6] and 0.016 µg/mL (≈ 0.0173 µM) in test [7].

For `CO[C@H]([C@H](C)/C=C/N(C)C=O)[C@@H](C)C(=O)CC[C@H](C)[C@H](C[C@@H]1OC(=O)C[C@@H](OC(N)=O)C[C@H](C)C[C@H](O)[C@H](C)[C@@H](OC)c2coc(n2)-c2coc(n2)-c2coc(n2)/C=C/C[C@H](OC)[C@H]1C)OC` [KABIRAMIDE C], the minimum inhibitory concentration (MIC) entry in test [1], in test [2], in test [3] and in test [5] was “Active” throughout. For the same compound, the minimal inhibitory concentration (MIC) in test [4] was found to be 0.25 µg/mL (≈ 0.265 µM); in test [6], 0.016 µg/mL (≈ 0.017 µM); in test [7], 0.125 µg/mL (≈ 0.133 µM).
